From ChEMBL document CHEMBL2057149 (J Med Chem, 2012)
Activity calls are given as the source filed them. The rule behind the calls is not given here.

Key:
[1] = system: HUVEC; assay: Antiangiogenic activity in VEGF-stimulated HUVEC cells after 72 hrs by CellTiter assay; type: functional, cell-based; settings: Homo sapiens
[2] = target: Vascular endothelial growth factor A (Homo sapiens) (UniProt P15692); assay: Binding affinity to VEGF by surface plasmon resonance assay
[3] = system: Plasma; assay: Anticoagulant activity in pooled human plasma assessed as activated partial thromboplastin time at 0.1 mg/ml; type: ADME, cell-free
Outline: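 APTT of pooled normal human plasma measured with compound at 0–100 μg/mL in PBS on a ball coagulameter, using unfractionated heparin as the reference. Normal range 26–36 s; coefficient of variation 2% at 36 s and 5–7% at 90 s or above. Values are the mean of two determinations.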

[4] = system: HMVEC; assay: Antiangiogenic activity in FGF1-stimulated HMVEC cells after 72 hrs by CellTiter assay; type: functional, cell-based; settings: Homo sapiens
[5] = system: HUVEC; assay: Antiangiogenic activity in FGF1-stimulated HUVEC cells after 72 hrs by CellTiter assay; type: functional, cell-based; settings: Homo sapiens
[6] = system: Plasma; assay: Anticoagulant activity in pooled human plasma assessed as prolongation of the recalcification time at 0.1 mg/ml by Heptest assay; type: ADME, cell-free
Outline: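 Heptest clotting time in pooled normal human plasma; normal range 13–20 s. Values are the mean of two determinations.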

[7] = system: HUVEC; assay: Antiangiogenic activity in FGF2-stimulated HUVEC cells after 72 hrs by CellTiter assay; type: functional, cell-based; settings: Homo sapiens
[8] = system: HMVEC; assay: Antiangiogenic activity in FGF2-stimulated HMVEC cells after 72 hrs by CellTiter assay; type: functional, cell-based; settings: Homo sapiens
[9] = system: HMVEC; assay: Antiangiogenic activity in VEGF-stimulated HMVEC cells after 72 hrs by CellTiter assay; type: functional, cell-based; settings: Homo sapiens
[10] = target: Fibroblast growth factor 2 (Homo sapiens, UniProt P09038); assay: Binding affinity to FGF-2 by surface plasmon resonance assay
Sequence of Fibroblast growth factor 2 (P09038 143-288 limits assumed): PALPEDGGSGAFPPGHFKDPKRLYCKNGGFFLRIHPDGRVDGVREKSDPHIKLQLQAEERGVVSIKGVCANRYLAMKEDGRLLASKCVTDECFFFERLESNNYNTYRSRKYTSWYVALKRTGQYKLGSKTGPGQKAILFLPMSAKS
Outline: (§1)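 Solution-affinity SPR on heparin-coated CM4 chips. FGF-1 measured in HBS-EP (10 mM HEPES pH 7.4, 150 mM NaCl, 3.0 mM EDTA, 0.005% polysorbate 20); FGF-2 measured in HBS-EP with 300 mM NaCl. Kd is the average of at least duplicate measurements ± SD.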

[11] = target: T1, Heparanase (Homo sapiens, UniProt Q9Y251); assay: Inhibition of human recombinant heparanase after 2 to 24 hrs by WST1 dye based fondaparinux assay
T1 sequence (Q9Y251 whole entry): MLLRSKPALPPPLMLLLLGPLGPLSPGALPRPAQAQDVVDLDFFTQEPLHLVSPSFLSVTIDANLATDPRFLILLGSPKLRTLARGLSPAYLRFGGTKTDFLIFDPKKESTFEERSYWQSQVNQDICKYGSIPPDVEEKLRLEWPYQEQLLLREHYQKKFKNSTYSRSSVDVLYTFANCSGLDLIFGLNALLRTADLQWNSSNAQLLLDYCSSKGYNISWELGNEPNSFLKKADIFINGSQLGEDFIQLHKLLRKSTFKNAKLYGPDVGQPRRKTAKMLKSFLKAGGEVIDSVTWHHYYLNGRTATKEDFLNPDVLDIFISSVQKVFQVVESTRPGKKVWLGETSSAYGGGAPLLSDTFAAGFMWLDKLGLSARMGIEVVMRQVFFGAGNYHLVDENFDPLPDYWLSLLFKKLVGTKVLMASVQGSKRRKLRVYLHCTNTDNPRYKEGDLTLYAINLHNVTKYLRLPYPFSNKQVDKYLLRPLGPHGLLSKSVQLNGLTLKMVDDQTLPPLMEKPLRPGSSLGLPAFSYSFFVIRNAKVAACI

[12] = target: Fibroblast growth factor 1 (Homo sapiens, UniProt P05230); assay: Binding affinity to FGF-1 by surface plasmon resonance assay; outline: as §1
Sequence of Fibroblast growth factor 1 (P05230 whole entry): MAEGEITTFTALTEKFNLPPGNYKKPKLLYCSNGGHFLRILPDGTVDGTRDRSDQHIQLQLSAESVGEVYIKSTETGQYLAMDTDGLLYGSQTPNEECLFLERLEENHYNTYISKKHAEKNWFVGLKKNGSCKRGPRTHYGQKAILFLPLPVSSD

Row | SMILES | IC50 [1] [nM] | Kd [2] [nM] | APTT [3] [s] | Activity [4] | IC50 [5] [nM] | Time [6] [s] | IC50 [7] [nM] | Activity [8] | Activity [9] | Kd [10] [nM] | Ki [11] [nM] | Kd [12] [nM]
1 | CC(C)CCC[C@@H](C)[C@H]1CC[C@H]2[C@@H]3CC[C@H]4C[C@@H](OCc5cn([C@@H]6O[C@H](COS(=O)(=O)[O-])[C@@H](O[C@H]7O[C@H](COS(=O)(=O)[O-])[C@@H](OS(=O)(=O)[O-])[C@H](OS(=O)(=O)[O-])[C@H]7OS(=O)(=O)[O-])[C@H](OS(=O)(=O)[O-])[C@H]6OS(=O)(=O)[O-])nn5)CC[C@]4(C)[C@H]3CC[C@]12C.[Na+].[Na+].[Na+].[Na+].[Na+].[Na+].[Na+] | 1130 | 1930 | 40.3 | Active | 4100 | 26.7 | 4170 | Active | Active |  |  | 
2 | CC(C)CCC[C@@H](C)[C@H]1CC[C@H]2[C@@H]3CC[C@H]4C[C@@H](O[C@H]5O[C@H](COS(=O)(=O)[O-])[C@@H](OS(=O)(=O)[O-])[C@H](OS(=O)(=O)[O-])[C@@H]5OS(=O)(=O)[O-])CC[C@]4(C)[C@H]3CC[C@]12C.[Na+].[Na+].[Na+].[Na+] | 2240 | 3000 | 36.1 | Active | 2200 | 23.9 | 2900 | Active | Active | > 3000 |  | 
3 | CC(C)CCC[C@@H](C)[C@H]1CC[C@H]2[C@@H]3CC[C@H]4C[C@@H](OCc5cn(CCCO[C@H]6O[C@H](COS(=O)(=O)[O-])[C@@H](OS(=O)(=O)[O-])[C@H](OS(=O)(=O)[O-])[C@@H]6O[C@H]6O[C@H](COS(=O)(=O)[O-])[C@@H](OS(=O)(=O)[O-])[C@H](O[C@H]7O[C@H](COS(=O)(=O)[O-])[C@@H](OS(=O)(=O)[O-])[C@H](OS(=O)(=O)[O-])[C@@H]7OS(=O)(=O)[O-])[C@@H]6OS(=O)(=O)[O-])nn5)CC[C@]4(C)[C@H]3CC[C@]12C.[Na+].[Na+].[Na+].[Na+].[Na+].[Na+].[Na+].[Na+].[Na+].[Na+] | 2100 | 460 | 73.3 | Active | 3800 | 33.1 | 1700 | Active | Active | 480 | 8.5 | 22.6
4 | CC(C)CCC[C@@H](C)[C@H]1CC[C@H]2[C@@H]3CC[C@H]4C[C@@H](OCc5cn(CCCO[C@H]6O[C@H](COS(=O)(=O)[O-])[C@@H](OS(=O)(=O)[O-])[C@H](O[C@H]7O[C@H](COS(=O)(=O)[O-])[C@@H](OS(=O)(=O)[O-])[C@H](O[C@H]8O[C@H](COS(=O)(=O)[O-])[C@@H](OS(=O)(=O)[O-])[C@H](OS(=O)(=O)[O-])[C@@H]8OS(=O)(=O)[O-])[C@@H]7OS(=O)(=O)[O-])[C@@H]6OS(=O)(=O)[O-])nn5)CC[C@]4(C)[C@H]3CC[C@]12C.[Na+].[Na+].[Na+].[Na+].[Na+].[Na+].[Na+].[Na+].[Na+].[Na+] | 1400 | 260 | 71.4 | Active | 2610 | 26.4 | 1200 | Active | Active | 474 | 8.4 | 14.3
5 | CC(C)CCC[C@@H](C)[C@H]1CC[C@H]2[C@@H]3CC[C@H]4C[C@@H](OCc5cn([C@@H]6O[C@H](COS(=O)(=O)[O-])[C@@H](O[C@H]7O[C@H](COS(=O)(=O)[O-])[C@@H](O[C@H]8O[C@H](COS(=O)(=O)[O-])[C@@H](OS(=O)(=O)[O-])[C@H](OS(=O)(=O)[O-])[C@H]8OS(=O)(=O)[O-])[C@H](OS(=O)(=O)[O-])[C@H]7OS(=O)(=O)[O-])[C@H](OS(=O)(=O)[O-])[C@H]6OS(=O)(=O)[O-])nn5)CC[C@]4(C)[C@H]3CC[C@]12C.[Na+].[Na+].[Na+].[Na+].[Na+].[Na+].[Na+].[Na+].[Na+].[Na+] | 1800 | 790 | 61.2 | Active | 2100 | 30.2 | 1200 | Active | Active | 610 | 16 | 50
6 | CCCCCCCCCCCCCCCCCC(=O)NCCCO[C@@H]1O[C@H](COS(=O)(=O)[O-])[C@@H](O[C@H]2O[C@H](COS(=O)(=O)[O-])[C@@H](O[C@H]3O[C@H](COS(=O)(=O)[O-])[C@@H](OS(=O)(=O)[O-])[C@H](OS(=O)(=O)[O-])[C@H]3OS(=O)(=O)[O-])[C@H](OS(=O)(=O)[O-])[C@H]2OS(=O)(=O)[O-])[C@H](OS(=O)(=O)[O-])[C@H]1OS(=O)(=O)[O-].[Na+].[Na+].[Na+].[Na+].[Na+].[Na+].[Na+].[Na+].[Na+].[Na+] |  | 380 | 51.1 | Active |  | 24.9 |  | Active | Active |  |  | 
7 | CC(C)CCC[C@@H](C)[C@H]1CC[C@H]2[C@@H]3CC[C@H]4C[C@@H](O[C@H]5O[C@H](COS(=O)(=O)[O-])[C@@H](OS(=O)(=O)[O-])[C@H](OS(=O)(=O)[O-])[C@@H]5O[C@H]5O[C@H](COS(=O)(=O)[O-])[C@@H](OS(=O)(=O)[O-])[C@H](OS(=O)(=O)[O-])[C@@H]5OS(=O)(=O)[O-])CC[C@]4(C)[C@H]3CC[C@]12C.[Na+].[Na+].[Na+].[Na+].[Na+].[Na+].[Na+] | 1800 | 1300 | 40.6 | Active | > 10000 | 25.5 | 2220 | Active | Active |  |  | 
8 | CC(C)CCC[C@@H](C)[C@H]1CC[C@H]2[C@@H]3CC[C@H]4C[C@@H](O[C@@H]5O[C@H](COS(=O)(=O)[O-])[C@@H](O[C@@H]6O[C@H](COS(=O)(=O)[O-])[C@@H](OS(=O)(=O)[O-])[C@H](OS(=O)(=O)[O-])[C@H]6OS(=O)(=O)[O-])[C@H](OS(=O)(=O)[O-])[C@H]5OS(=O)(=O)[O-])CC[C@]4(C)[C@H]3CC[C@]12C.[Na+].[Na+].[Na+].[Na+].[Na+].[Na+].[Na+] | 5600 | 1350 | 38.8 | Active | 6000 | 25.3 | 5600 | Active | Active | 2000 |  | 870
9 | CC(C)CCC[C@@H](C)[C@H]1CC[C@H]2[C@@H]3CC[C@H]4C[C@@H](O[C@@H]5O[C@H](COS(=O)(=O)[O-])[C@@H](O[C@H]6O[C@H](COS(=O)(=O)[O-])[C@@H](OS(=O)(=O)[O-])[C@H](OS(=O)(=O)[O-])[C@H]6OS(=O)(=O)[O-])[C@H](OS(=O)(=O)[O-])[C@H]5OS(=O)(=O)[O-])CC[C@]4(C)[C@H]3CC[C@]12C.[Na+].[Na+].[Na+].[Na+].[Na+].[Na+].[Na+] | 5200 | 1200 | 38.6 | Active | 4000 | 23.9 | > 10000 | Active | Active | 2200 |  | 560
